The record followed here is ChEMBL document CHEMBL4814064, “Azetidinimines as a novel series of non-covalent broad-spectrum inhibitors of β-lactamases with submicromolar activities against carbapenemases KPC-2 (class A), NDM-1 (class B) and OXA-48 (class D)” (Eur J Med Chem, 2021).

Some results are limits rather than exact numbers.

Data set [1] in a line: Inhibition of Escherichia coli NTBC121 NDM-1 by UV absorbance analysis.
The test system of data set [2] is Escherichia coli. The experiment in a line: Potentiation of imipenem-induced antibacterial activity against Escherichia coli clinical isolate GUE expressing NDM-1 assessed as imipenem MIC at 50 uM incubated for 18 to 24 hrs by broth microdilution method (reference value: 16 ug/ml). It is filed as functional. The conditions noted are these: time 18-24 hrs. (In general: In broth dilution the organism is exposed to a series of concentrations in liquid medium.)

A short description of data set [3]: Metabolic stability in mouse liver microsomes at 5 uM after 45 min absence of NADPH by UPLC-MS/MS analysis. Format: ADME, Microsome. The note with it: read-out: Stabilty. The procedure, abridged: (§1)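 Test compound at 5 µM with 0.5 mg/mL pooled male mouse liver microsomes in 0.1 M phosphate pH 7.4 at 37 °C. Reaction started with 1 mM NADPH and sampled at 0–45 min in duplicate; a no-NADPH control was run. Quenched with cold acetonitrile; parent measured by UPLC-MS/MS (MRM). t1/2 from log-linear decay; CLint per mg microsomal protein.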
For orientation: Liver microsomes are a subcellular fraction often used to study metabolism.

Data set [4] has as its system Bacteria. The experiment in a line: Inhibition of NDM-1 (unknown origin) expressed in Escherichia coli BL21 (DE3) at 10 uM incubated for 3 mins by spectrophotometric analysis relative to control. In outline:
(§2)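 NDM-1 (1 nM, His-tagged, expressed in E. coli BL21(DE3) with 1 mM IPTG for 3 h at 37 °C, purified, kept with 50 µM ZnSO4). Run in 100 mM phosphate pH 7 with 50 µM ZnSO4, 3 min enzyme–inhibitor preincubation, then 100 µM imipenem. Initial rates at 297 nm over 600 s, 25 °C. Triplicate seven-point IC50 converted to Ki (Cheng–Prusoff); percent inhibition at 10 µM.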

Data set [5] deals with Escherichia coli. Put plainly: Potentiation of imipenem-induced antibacterial activity against Escherichia coli clinical isolate GUE expressing NDM-1 assessed as imipenem MIC at 100 uM incubated for 18 to 24 hrs by broth microdilution method (reference value: 16 ug/ml). It is filed as functional. The conditions noted are these: time 18-24 hrs.
A short description of data set [6]: Inhibition of OXA-48 (unknown origin) expressed in Escherichia coli BL21 (DE3) incubated for 3 mins by spectrophotometric analysis. More on the design: species or system Bacteria. The conditions noted are these: read-out: Ki. In outline:
(§3)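 OXA-48 at 5.8 nM (His-tagged, expressed in BL21(DE3), purified in K2SO4 buffers) in 100 mM phosphate pH 7 plus 50 mM NaHCO3. Inhibitor preincubated 3 min; substrate 100 µM imipenem; initial velocities at 297 nm, 600 s, 25 °C. Seven inhibitor concentrations in triplicate give IC50, converted to Ki by Cheng–Prusoff; percent inhibition at 10 µM.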

Data set [7] can be described thus: Metabolic stability in mouse liver microsomes at 5 uM assessed as intrinsic clearance measured per mg protein by UPLC-MS/MS analysis. The note with it: read-out: CLH. Format: ADME, Microsome. In outline:
as §1

For data set [8], the target named is Class A carbapenemase KPC-2 (Escherichia coli, UniProt A8DS27). The experiment in a line: Inhibition of KPC-2 (unknown origin) expressed in Escherichia coli BL21 (DE3) incubated for 3 mins by spectrophotometric analysis. The note with it: read-out: Ki. The procedure, abridged:
(§4)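 Preincubated 3 min with inhibitor in 100 mM phosphate pH 7. Imipenem 100 µM; hydrolysis followed at 297 nm for 600 s at 25 °C. IC50 from seven concentrations in triplicate; Ki by Cheng–Prusoff. Percent inhibition read at 10 µM.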

In data set [9] the test system is Escherichia coli. The experiment in a line: Potentiation of imipenem-induced antibacterial activity against Escherichia coli clinical isolate GUE expressing NDM-1 assessed as imipenem MIC at 20 uM incubated for 18 to 24 hrs by broth microdilution method (reference value: 16 ug/ml). Format: functional. The note with it: time 18-24 hrs.
Data set [10] relates to Bacteria. Put plainly: Inhibition of OXA-48 (unknown origin) expressed in Escherichia coli BL21 (DE3) at 10 uM incubated for 3 mins by spectrophotometric analysis relative to control. In outline: as §3
The subject of data set [11] is Escherichia coli. The experiment in a line: Potentiation of imipenem-induced antibacterial activity against Escherichia coli clinical isolate GUE expressing NDM-1 assessed as fold change in imipenem MIC at 200 uM incubated for 18 to 24 hrs by broth microdilution method. Format: functional. The note with it: time 18-24 hrs.
Another data set concerns HCT-116. The experiment in a line: Cytotoxicity against human HCT-116 cells assessed as reduction in cell viability measured after 72 hrs by MTS assay. It is filed as cell-based. The note with it: HCT-116, 72 h. The procedure, abridged: (§5)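 Cells grown at 37 °C in 5% CO2: MRC-5 in DMEM and HCT116 in RPMI 1640, each with 10% FCS and 1% glutamine. Seeded at 2.5 × 10³ cells/well, dosed after 24 h, exposed 72 h, then read at 490 nm after 2 h with reagent. IC50 = concentration halving absorbance versus untreated; triplicate.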
For orientation: Tetrazolium dyes change colour on reduction, which living cells bring about.

The next data set has as its system MRC5. The experiment in a line: Cytotoxicity against human MRC-5 cells assessed as reduction in cell viability measured after 72 hrs by MTS assay. Format: cell-based. The note with it: MRC5, 72 h. In outline: as §5
The target in data set [12] is Class A carbapenemase KPC-2 (Escherichia coli) (UniProt A8DS27). Put plainly: Inhibition of KPC-2 (unknown origin) expressed in Escherichia coli BL21 (DE3) at 10 uM incubated for 3 mins by spectrophotometric analysis relative to control. The procedure, abridged: as §4
Data set [13] is described as follows: Inhibition of NDM-1 (unknown origin) expressed in Escherichia coli BL21 (DE3) incubated for 3 mins by spectrophotometric analysis. More on the design: species or system Bacteria. The note with it: read-out: Ki. The procedure, abridged: as §2
Data set [14] in a line: Inhibition of NDM-1 (unknown origin) expressed in Escherichia coli BW25113deltabamBdeltatolC mutant using nitrocefin as substrate by colorimetric analysis. More on the design: species or system Bacteria.
For data set [15], the system named is Escherichia coli. The experiment in a line: Potentiation of imipenem-induced antibacterial activity against Escherichia coli clinical isolate GUE expressing NDM-1 assessed as fold change in imipenem MIC at 50 uM incubated for 18 to 24 hrs by broth microdilution method. Format: functional. The note with it: time 18-24 hrs.
Data set [16] is described as follows: Inhibition of NDM-1 (unknown origin). Further details: species or system Bacteria.
Data set [17] has as its system Bacteria. Put plainly: Inhibition of NDM-9 (unknown origin) expressed in Escherichia coli BL21(DE3) at 10 uM. In outline: (§6)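 Enzymes cloned into pET41b from clinical enterobacterial DNA and expressed in E. coli BL21(DE3) overnight at 22 °C with 0.2 mM IPTG. His-tag affinity then Superdex 75 gel filtration (100 mM phosphate pH 7, 150 mM NaCl); dialysed into 10 mM Tris-HCl pH 7.6, with 50 µM ZnSO4 added for NDM and VIM variants.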

For data set [18], the system named is Bacteria. Put plainly: Inhibition of VIM-52 (unknown origin) expressed in Escherichia coli BL21(DE3) at 10 uM. The procedure, abridged: as §6
The test system of data set [19] is Bacteria. The experiment in a line: Inhibition of CTX-M-15 (unknown origin) expressed in Escherichia coli BL21(DE3) at 10 uM. In outline: as §6
For data set [20], the system named is Bacteria. The experiment in a line: Inhibition of CMY-2 (unknown origin) expressed in Escherichia coli BL21(DE3) at 10 uM. In outline: as §6
Data set [21] has as its system Bacteria. Put plainly: Inhibition of VIM-1 (unknown origin) expressed in Escherichia coli BL21(DE3) at 10 uM. In outline: as §6
The subject of data set [22] is Bacteria. The experiment in a line: Inhibition of NDM-4 (unknown origin) expressed in Escherichia coli BL21(DE3) at 10 uM. In outline:
as §6

The test system of data set [23] is Bacteria. Put plainly: Inhibition of NDM-7 (unknown origin) expressed in Escherichia coli BL21(DE3) at 10 uM. In outline:
as §6

Usually IC50 stands for the concentration that gives 50% inhibition. `O=C(O)c1ncsc1NS(=O)(=O)c1cccnc1` came in with an IC50 in data set [1] of 2670 nM.

As a reminder, the MIC is the lowest concentration found to suppress growth. Usually inhibition stands for the percentage by which the read-out fell short of the control. Read a low inhibition as little suppression. As usually defined, the Ki is a dissociation constant, usually derived from enzyme kinetics or from competition with a known ligand. Take `COc1ccc(N2/C(=N/c3ccc(I)cc3)CC2c2ccc(Cl)cc2Cl)cc1` (racemic): the MIC in the data set on Escherichia coli [2], in the data set on Escherichia coli [5] and in the data set on Escherichia coli [9] was 16 µg/mL in each case. For the same compound, in data set [3], the remaining at 0.75 h, 5 µM worked out at 83%. For the same compound, the inhibition (with Bacteria [4]; with Bacteria [10]; in [12]) was > 50% each time. For the same compound, the Ki in data set [6] amounted to 910 nM; in [8], 1890 nM; in data set [13] it was 220 nM. Besides, in [7], the microsomal CLint at 5 µM is 2 µL/min/mg. Moreover, in the data set with Escherichia coli [11], the “fold change (FC)” value is listed as 2. For the same compound, the IC50 with HCT-116 and in the data set on MRC5 was > 100000 nM in each case.

In turn, `N[C@H](CN[C@H](CN[C@@H](CC(=O)O)C(=O)O)C(=O)O)C(=O)O` came in with an IC50 in data set [14] of 4000 nM.

Take `Clc1ccc(C2C/C(=N\c3ccc(I)cc3)N2c2ccc(OCc3ccccc3)cc2)c(Cl)c1` (racemic): the MIC came out at 4 µg/mL with Escherichia coli [2], 2 µg/mL with Escherichia coli [5] and 16 µg/mL with Escherichia coli [9]. Further, the remaining at 0.75 h, 5 µM in data set [3] turned out to be 100%. Besides, the inhibition in the data set on Bacteria [4] is > 50%; with Bacteria [10], 41%; in data set [12], > 50%. Moreover, the microsomal CLint at 5 µM in data set [7] was 7.6 µL/min/mg. For the same compound, the Ki in [8] stood at 3690 nM; in [13] it was 360 nM. For the same compound, in the data set on Escherichia coli [15], the “fold change (FC)” value was 4. In addition, the IC50 in the data set on HCT-116 and in the data set on MRC5 was > 100000 nM each time.

Compound `CN1CCN(NC(=O)CN2C(=O)/C(=C/c3c(Cl)ccc(Cl)c3Cl)SC2=S)CC1` yielded an IC50 in data set [16] of 9440 nM.

As to `COc1ccc(N2/C(=N/c3ccc(Br)cc3)CC2c2ccc(Cl)cc2)cc1` (racemic), the inhibition (in the data set on Bacteria [4]; in the data set on Bacteria [10]; in data set [12]) was > 50% in each case. Moreover, the Ki in data set [6] worked out at 840 nM; in data set [8] it was 1550 nM; in data set [13], 300 nM.

`Oc1ccc(N2/C(=N/c3ccc(I)cc3)CC2c2ccc(Cl)cc2Cl)cc1` (racemic): the inhibition in the data set with Bacteria [17] was 100%; in the data set with Bacteria [18], 0%; in the data set on Bacteria [19] it was 83%; in the data set with Bacteria [4], > 50%; in the data set on Bacteria [20], 86%; with Bacteria [21] it was 100%. The inhibition in the data set on Bacteria [10] is > 50%; in the data set on Bacteria [22], 100%; with Bacteria [23], 100%; in [12] it was > 50%. In addition, the MIC in the data set on Escherichia coli [2] was found to be 4 µg/mL; in the data set on Escherichia coli [5] it was 4 µg/mL; in the data set with Escherichia coli [9], 8 µg/mL. Also, the remaining at 0.75 h, 5 µM in data set [3] is 96%. Moreover, the Ki in data set [6] is 70 nM; in [8], 280 nM; in data set [13], 70 nM. Besides, the microsomal CLint at 5 µM in [7] is 13.9 µL/min/mg. Besides, the figures for the IC50 in the data set on HCT-116 and in the data set on MRC5 were 32300 nM and 19900 nM, respectively.

With `COc1ccc(N2/C(=N/c3ccc(I)cc3)CC2c2ccc3ccccc3c2)cc1` (racemic), the inhibition (with Bacteria [4]; with Bacteria [10]; in data set [12]) was > 50% each time. Moreover, the values for the Ki in data set [6], in data set [8] and in [13] were 850 nM, 1580 nM and 230 nM, respectively.

Consider `COc1ccc(N2/C(=N/c3ccc(I)cc3)CC2c2ccc(I)cc2)cc1` (racemic), for which the inhibition (in the data set with Bacteria [4]; in the data set on Bacteria [10]; in data set [12]) was > 50% each time. Moreover, the figures for the Ki in data set [6], in data set [8] and in data set [13] were 510 nM, 5660 nM and 370 nM, respectively.

With `COc1ccc(N2/C(=N/c3ccc(C(F)(F)F)cc3)CC2c2ccc(Cl)cc2Cl)cc1` (racemic), the inhibition (in the data set on Bacteria [4]; with Bacteria [10]; in data set [12]) was > 50% each time. Besides, the values for the Ki in [6], in data set [8] and in data set [13] were 640 nM, 6040 nM and 370 nM, respectively.

On to `COc1ccc(N2/C(=N/c3ccc(I)cc3)CC2c2ccc(F)cc2)cc1` (racemic), for which the inhibition (in the data set with Bacteria [4]; with Bacteria [10]; in data set [12]) was > 50% in each case. Further, the Ki worked out at 450 nM in data set [6], 6490 nM in data set [8] and 500 nM in data set [13].

For the compound `CCOc1ccc(N2/C(=N/c3ccc(OC)cc3)CC2c2ccc3ccccc3c2)cc1` (racemic), the inhibition (with Bacteria [4]; in the data set with Bacteria [10]; in data set [12]) was > 50% in each case. For the same compound, the Ki was found to be 840 nM in [6], 1810 nM in data set [8] and 270 nM in data set [13].
